The list is not random: actives were taken first. Their share in the collection is about 3.4%.
CHRM1 PAM: positive allosteric modulators of human M1 muscarinic receptor | P11229 | CHO-K1 hM1, Fluo-8 calcium fluorescence, ACh EC20; 0% = ACh EC20, 100% = maximal ACh | activation, % at 3 µM | 360,000 compounds, 0.088% hits | AID 588819; in the data active means activation above about 19%, passing the limit was not always enough
CHRM1 antagonist: blocks human M1 muscarinic receptor | P11229 | CHO-K1 hM1, Fluo-8 calcium fluorescence, ACh EC80 antagonist | inhibition, % at 3 µM | 360,000 compounds, 1.3% hits | AID 588852;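 active means percent inhibition above its own plate's cutoff, namely the mean of that plate's compound wells plus 3 SD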;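 further: peak over basal fluorescence ratio during 140 s after agonist addition; 0% = ACh EC80 plus DMSO and 100% = DMSO alone without agonist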
TAAR1 antag: antagonists of human TAAR1; CHO RD-HGA16 TAAR1, Fluo-8 calcium fluorescence, antagonist; inhibition, % at 3 µM; 360,000 compounds, 1.5% hits; AID 624466;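 active means inhibition above a per-plate cutoff, the mean inhibition of test compounds on that plate plus 3 SD, cut at about 49% in these data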;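 further: 0% = DMSO plus EC80 beta-PEA response and 100% = DMSO alone without agonist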
Target sequence (Q96RJ0 whole entry, looked up): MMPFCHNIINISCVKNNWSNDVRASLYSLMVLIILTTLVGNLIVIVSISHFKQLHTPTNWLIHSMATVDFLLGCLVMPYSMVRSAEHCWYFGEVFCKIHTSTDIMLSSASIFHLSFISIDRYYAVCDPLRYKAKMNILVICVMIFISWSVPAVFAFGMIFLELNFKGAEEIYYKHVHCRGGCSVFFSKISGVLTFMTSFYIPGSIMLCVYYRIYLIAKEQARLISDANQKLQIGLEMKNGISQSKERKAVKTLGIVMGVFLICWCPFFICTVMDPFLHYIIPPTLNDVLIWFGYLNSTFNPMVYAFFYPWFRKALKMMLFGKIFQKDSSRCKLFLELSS
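System: RD-HGA16 CHO cells with stable hTAAR1 and Gα16 | Probe or stimulus: EC80 β-phenethylamine stimulus | Dosing: 3 µM, single point | Times: Dye loading 75 min at 37 °C, then 30 min room temperature | Measured by: Fluo-8 calcium-sensitive fluorescence | Read-out basis: % inhibition of agonist calcium response | Replicates: n of 1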
M1 ag: human M1 muscarinic receptor agonism; activation, % at 3 µM; CHO-K1 hM1, Fluo-8 calcium fluorescence, agonist mode; 0% DMSO, 100% acetylcholine EC100; 360,000 compounds, 0.33% hits; P11229;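 active means activation above the run's mean compound activation plus 3 SD, cut at about 16% in these data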;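 further: peak over basal fluorescence ratio within a 140 s kinetic read after compound addition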
TAAR1 ag: agonists of human TAAR1; Q96RJ0; CHO RD-HGA16 TAAR1, Fluo-8 calcium fluorescence; vehicle wells 0%, saturating PEA agonist 100%; activation, % at 3 µM; 360,000 compounds, 0.99% hits; AID 624467;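 active means activation above the mean activation of all test compounds in the run plus 3 SD, cut at about 38% in these data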
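Benchmarks: low control DMSO, high control PEA (EC100); System: CHO RD-HGA16 cells carrying human TAAR1 plus Gα16; Detection: Fluo-8 fluorescence, 5 s baseline then 140 s kinetic read; Schedule: 17-24 h plating, Fluo-8 75 min 37 °C, 30 min RT; Read-out basis: % activation from peak over basal fluorescence ratio, DMSO-to-PEA scaled.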
TAAR1 nonsel count: counter-screen for TAAR1 antagonists: nonselective antagonists | shares compounds with TAAR1 antag | counterscreen cell line, calcium fluorescence, antagonist mode | inhibition, % at 3 µM | 2,400 compounds, 77% hits | AID 651780; in the data active means inhibition above about 22%;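 further: CHO-Ga16 host cells stimulated with ATP at an EC80 level; 0% = agonist EC80 plus vehicle and 100% = vehicle without agonist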
TAAR1 ant conf: confirmation of human TAAR1 antagonists; shares compounds with TAAR1 antag; TAAR1-expressing cells, fluorescence antagonist read-out; inhibition, % at 3 µM; 2,400 compounds, 40% hits; AID 651785; in the data active means inhibition above about 49%;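 further: CHO-Ga16 host cells challenged with agonist PEA near its EC80; 0% = agonist at EC80 plus vehicle and 100% = vehicle with no agonist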
Ga16 nonsel ag: counter-screen for TAAR1 antagonists: nonselective Ga16 agonists; 2,400 compounds, 18% hits; shares compounds with TAAR1 antag; AID 651953; Ga16-expressing cells, calcium fluorescence, agonist counterscreen; activation, % at 3 µM; in the data active means activation above about 12%;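 further: 0% = vehicle wells and 100% = saturating stimulus response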
TAAR1 ag count: activates human TAAR1 in antagonist counter-screen; shares compounds with TAAR1 antag; hTAAR1 cell line, fluorescence activation, agonist mode; activation, % at 3 µM; 2,400 compounds, 2% hits; AID 651955; in the data active means activation above about 37%;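 further: CHO cells stably expressing TAAR1 with calcium dye readout; 0% = DMSO vehicle and 100% = full agonist response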
* = called active by the depositor; x = no result shown.

SMILES | CHRM1 PAM | CHRM1 antagonist | TAAR1 antag | M1 ag | TAAR1 ag | TAAR1 nonsel count | TAAR1 ant conf | Ga16 nonsel ag | TAAR1 ag count
O=C(c1cc(-c2ccccc2Cl)nc2ccccc12)N1CCC1 | 6 | -13 | 12 | -2 | 1 | x | x | x | x
Cc1ccccc1NC(=O)C1C(=O)Nc2ccccc2C(=O)N1Cc1ccccc1 (stereo unspecified) | x | x | 0 | x | 1 | x | x | x | x
CC(C)[C@H](NC(=O)c1ccccc1)C(=O)OCc1nc2scc(-c3ccccc3)c2c(=O)[nH]1 | -13 | 23 | 73* | 1 | 13 | 36* | 55* | 11 | 14
Clc1ccc2nc(C3CCN(Cc4ccccc4)CC3)[nH]c2c1 | -5 | 11 | 1 | -12 | 12 | x | x | x | x
Nc1nonc1-n1nnc(C(=O)N/N=C/c2ccncc2)c1-c1cccs1 | -1 | 7 | -9 | 1 | 10 | x | x | x | x
O=C1CN(C(=O)COC(=O)c2cccs2)c2ccccc2N1 | 9 | -13 | 61* | -3 | 1 | 12 | 1 | 2 | 2
COc1ccc(-c2ccc(CN3C(CC(C)C)C(=O)N(Cc4cn(CCC5OCCCO5)nn4)CCS3(=O)=O)cc2)cc1OC (stereo unspecified) | -4 | 2 | 57* | -2 | 7 | 24* | 33 | 7 | 6
CCc1cc2c(COC(=O)c3cccc(NS(C)(=O)=O)c3)cc(=O)oc2cc1O | -4 | 15 | 65* | -3 | 4 | 33* | 39 | 4 | 2
COc1ccc(C(=O)C[n+]2ccccc2/C=N/O)cc1 | -21 | 16 | 14 | -10 | 7 | x | x | x | x
Cc1ccc2nc(-c3ccc(NC(=O)CSc4nc(N)cc(=O)[nH]4)cc3)sc2c1 | 4 | -22 | 103* | 1 | 0 | 11 | 0 | 2 | 3
COc1ccc(OC)c(-c2cc(C(=O)N3CCN(c4ncccn4)CC3)c3ccccc3n2)c1 | -7 | 26 | 78* | 0 | 11 | 28* | 47 | 7 | 20
COc1ccc(OC)c(N(CCN2C(=O)c3ccccc3C2=O)C(=O)CCl)c1 | 8 | -10 | -4 | -3 | -1 | x | x | x | x
CCCCNc1c(-c2cccc(-c3cc(C(C)=O)cs3)c2)nc2cc(C)ccn12 | -11 | 30 | 78* | -7 | 14 | 31* | 53* | 11 | 10
CCC(c1nnnn1-c1ccc2c(c1)OCCO2)N1CCN(c2ccccc2OC)CC1 (stereo unspecified) | x | x | 14 | x | 6 | x | x | x | x
CCS(=O)(=O)N1N=C(c2cccs2)CC1c1cc2cc(C)ccc2nc1Cl (stereo unspecified) | 2 | -8 | 50* | -3 | 5 | 11 | 19 | 10 | 9
COc1ccc(-c2cc(C(=O)N3CCN(c4ccccc4O)CC3)c3ccccc3n2)cc1OC | -12 | 46* | 74* | -2 | 11 | 26* | 46 | 8 | 6
Cn1c(N)c(C(=O)COC(=O)Cc2ccc(Br)cc2)c(=O)n(C)c1=O | 6 | -7 | -12 | -2 | 7 | x | x | x | x
CC(C)C[C@H]1COc2cccc(N3CCN(Cc4ccccc4F)CC3)c2S(=O)(=O)N1 | x | x | 27 | x | 9 | x | x | x | x
Cc1c(C(=O)NCc2ccc(Cl)c(Cl)c2)sc(=O)n1Cc1ccc(S(C)(=O)=O)cc1 | -17 | 16 | 72* | -2 | 21 | 35* | 37 | 14* | 13
OC(c1ccc(Cl)c(F)c1)c1ncc(-c2cccc(C(F)(F)F)c2)[nH]1 (stereo unspecified) | -5 | 12 | 8 | 1 | 11 | x | x | x | x
CCOc1ccccc1NC(=O)c1cc(-c2cc(OC)c(OC)c(OC)c2)nc2ccccc12 | -11 | 16 | 59* | 0 | 6 | 29* | 51* | 4 | 2
NS(=O)(=O)c1ccc(Nc2nc(-c3ccc4ccccc4c3)cs2)cc1 | 8 | -13 | 2 | 1 | 0 | x | x | x | x
COCCn1cnc2c(c1=O)c1nc3ccccc3nc1n2/N=C/c1cccc(OC)c1 | 2 | -3 | 53* | -2 | 20 | 27* | 44 | 7 | 6
Oc1ccc(N=Nc2ccc3c(c2)OCCO3)c2cccnc12 | -6 | 15 | 83* | 12 | 26 | 32* | 31 | 3 | 8
COc1ccc(/C=N/NC(=O)c2nc(-c3ccccc3)cc(-c3ccccc3)n2)cc1O | -19 | 38* | 63* | -6 | 11 | 35* | 53* | 6 | 4
SMILES | CHRM1 PAM | CHRM1 antagonist | TAAR1 antag | M1 ag | TAAR1 ag | TAAR1 nonsel count | TAAR1 ant conf | Ga16 nonsel ag | TAAR1 ag count
O=C(CSc1nnc(Cc2cccs2)n1CCc1ccccc1)N1CCCc2ccccc21 | -11 | 23 | 57* | 2 | 19 | 22* | 58* | 11 | 12
CSc1ccccc1C(=O)NCc1ccc(C)cc1 | -2 | 13 | 104* | -2 | -2 | 8 | 11 | 0 | 3
C[C@@H]1CN([C@@H](C)CO)C(=O)c2cc(Br)cnc2O[C@@H]1CN(C)Cc1ccccn1 | x | x | 3 | x | 4 | x | x | x | x
Cc1cccc(C)c1-n1nnnc1C(c1ccnc2ccccc12)N1CCN(C(=O)OCc2ccccc2)CC1 (stereo unspecified) | x | x | -17 | x | 4 | x | x | x | x
Cc1ccc(Cl)c(OCC(=O)NCC(c2cccs2)N2CCOCC2)c1 (stereo unspecified) | -4 | 0 | 25 | -3 | 11 | x | x | x | x
Cc1nn(-c2ccccc2)c(C)c1NC(=O)COC(=O)c1ccc(NC(=O)CC#N)cc1 | 6 | -3 | 28 | 2 | 11 | x | x | x | x
COc1ccccc1N1CCN(C(=O)c2cccc(S(=O)(=O)N3c4ccccc4CC3C)c2)CC1 (stereo unspecified) | -7 | 28 | 75* | 1 | 11 | 39* | 50* | 10 | 10
CCOc1ccc2oc(C(=O)N3CCN(c4ccccc4OCC)CC3)c(C)c2c1 | -7 | 22 | 60* | -2 | 3 | 20 | 43 | 2 | 11
Cc1cc(C(=O)CSc2nnnn2C)c(C)n1-c1cccc(F)c1 | -11 | 13 | 3 | -12 | 10 | x | x | x | x
O=C(NCCN1CCOCC1)C1CCN(c2nc3ccccc3o2)CC1 | -17 | 26 | x | -7 | x | x | x | x | x

Screening data from PubChem.
